Laboratory results as given in ChEMBL document CHEMBL1138555, “N-acylated and N,N'-diacylated imidazolidine-2-thione derivatives and N,N'-diacylated tetrahydropyrimidine-2(1H)-thione analogues: synthesis and antiproliferative activity” (Eur J Med Chem, 2009).

Test system: OVCAR-8
Assay: Growth inhibition of human OVCAR8 cells after 48 hrs by sulforhodamine B assay
Assay type: functional
Details: OVCAR-8, 48 h
In short: (§1)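 NCI screen panel. Five 10-fold concentrations from 10^-4 to 10^-8 M. Exposure for the last 48 h of a 72 h incubation. Growth estimated by sulforhodamine B protein assay. GI50 is the concentration giving 50% growth inhibition. Where that level was not reached or was exceeded, the value is given as above or below the highest or lowest concentration tested.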

SMILES | GI50
O=C(c1ccc(Cl)c(Cl)c1)N1CCN(C(=O)c2ccc(Cl)c(Cl)c2)C1=S | 19 µM

Test system: NCI-H322M
Assay: Growth inhibition of human NCI-H322M cells after 48 hrs by sulforhodamine B assay
Assay type: functional
Details: not given
In short: as §1

SMILES | GI50
O=C(c1ccc(Cl)c(Cl)c1)N1CCN(C(=O)c2ccc(Cl)c(Cl)c2)C1=S | 19.8 µM

Test system: HCT-15
Assay: Growth inhibition of human HCT15 cells after 48 hrs by sulforhodamine B assay
Assay type: functional
Details: HCT-15, 48 h
In short: as §1

SMILES | GI50
O=C(c1ccc(Cl)c(Cl)c1)N1CCN(C(=O)c2ccc(Cl)c(Cl)c2)C1=S | 19.6 µM

Test system: SK-MEL-2
Assay: Growth inhibition of human SK-MEL-2 cells after 48 hrs by sulforhodamine B assay
Assay type: functional
Details: SK-MEL-2, 48 h
In short: as §1

SMILES | GI50
O=C(c1ccc(Cl)c(Cl)c1)N1CCN(C(=O)c2ccc(Cl)c(Cl)c2)C1=S | 18.4 µM

Test system: TK-10
Assay: Growth inhibition of human TK10 cells after 48 hrs by sulforhodamine B assay
Assay type: functional
Details: TK-10, 48 h
In short: (§2)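 NCI in vitro panel screen. Compounds tested at five 10-fold dilutions, 10^-4 to 10^-8 M. Cells in 96-well plates were exposed for the last 48 h of a 72 h incubation. Viability/growth was read by sulforhodamine B protein assay. GI50 is the concentration giving 50% growth inhibition. Values beyond the tested range are reported as greater or less than the maximum or minimum concentration.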

SMILES | GI50
O=C(c1ccc(Cl)c(Cl)c1)N1CCN(C(=O)c2ccc(Cl)c(Cl)c2)C1=S | 18.5 µM

Test system: HT-29
Assay: Growth inhibition of human HT-29 cells after 48 hrs by sulforhodamine B assay
Assay type: functional
Details: HT-29, 48 h
In short: as §1

SMILES | GI50
O=C(c1ccc(Cl)c(Cl)c1)N1CCN(C(=O)c2ccc(Cl)c(Cl)c2)C1=S | 24.2 µM

Test system: LOX IMVI
Assay: Growth inhibition of human LOXIMVI cells after 48 hrs by sulforhodamine B assay
Assay type: functional
Details: not given
In short: as §1

SMILES | GI50
O=C(c1ccc(Cl)c(Cl)c1)N1CCN(C(=O)c2ccc(Cl)c(Cl)c2)C1=S | 7.6 µM

Test system: MDA-N
Assay: Growth inhibition of human MDA-N cells after 48 hrs by sulforhodamine B assay
Assay type: functional
Details: not given
In short: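 NCI screen panel. Five 10-fold concentrations from 10^-4 to 10^-8 M. Exposure for the last 48 h of a 72 h incubation. Growth estimated by sulforhodamine B protein assay. Where that level was not reached or was exceeded, the value is given as above or below the highest or lowest concentration tested.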

SMILES | GI50
O=C(c1ccc(Cl)c(Cl)c1)N1CCN(C(=O)c2ccc(Cl)c(Cl)c2)C1=S | 18.3 µM

Test system: K562
Assay: Growth inhibition of human K562 cells after 48 hrs by sulforhodamine B assay
Assay type: functional
Details: K562, 48 h
In short: as §1

SMILES | GI50
O=C(c1ccc(Cl)c(Cl)c1)N1CCN(C(=O)c2ccc(Cl)c(Cl)c2)C1=S | 16.5 µM

Test system: U-251
Assay: Growth inhibition of human U251 cells after 48 hrs by sulforhodamine B assay
Assay type: functional
Details: U-251, 48 h
In short: as §2

SMILES | GI50
O=C(c1ccc(Cl)c(Cl)c1)N1CCN(C(=O)c2ccc(Cl)c(Cl)c2)C1=S | 16.4 µM

Test system: OVCAR-3
Assay: Growth inhibition of human OVCAR-3 cells after 48 hrs by sulforhodamine B assay
Assay type: functional
Details: OVCAR-3, 48 h
In short: as §1

SMILES | GI50
O=C(c1ccc(Cl)c(Cl)c1)N1CCN(C(=O)c2ccc(Cl)c(Cl)c2)C1=S | 17.1 µM

Test system: MOLT-4
Assay: Growth inhibition of human MOLT4 cells after 48 hrs by sulforhodamine B assay
Assay type: functional
Details: MOLT-4, 48 h
In short: as §1

SMILES | GI50
O=C(c1ccc(Cl)c(Cl)c1)N1CCN(C(=O)c2ccc(Cl)c(Cl)c2)C1=S | 15.7 µM

Test system: MDA-MB-435
Assay: Growth inhibition of human MDA-MB-435 cells after 48 hrs by sulforhodamine B assay
Assay type: functional
Details: MDA-MB-435, 48 h
In short: as §1

SMILES | GI50
O=C(c1ccc(Cl)c(Cl)c1)N1CCN(C(=O)c2ccc(Cl)c(Cl)c2)C1=S | 15.4 µM

Test system: NCI/ADR-RES
Assay: Growth inhibition of human NCI/ADR-RES cells after 48 hrs by sulforhodamine B assay
Assay type: functional
Details: not given
In short: as §1

SMILES | GI50
O=C(c1ccc(Cl)c(Cl)c1)N1CCN(C(=O)c2ccc(Cl)c(Cl)c2)C1=S | 34.4 µM

Test system: NCI-H23
Assay: Growth inhibition of human NCI-H23 cells after 48 hrs by sulforhodamine B assay
Assay type: functional
Details: NCI-H23, 48 h
In short: as §1

SMILES | GI50
O=C(c1ccc(Cl)c(Cl)c1)N1CCN(C(=O)c2ccc(Cl)c(Cl)c2)C1=S | 22 µM

Test system: PC-3
Assay: Growth inhibition of human PC3 cells after 48 hrs by sulforhodamine B assay
Assay type: functional
Details: PC-3, 48 h
In short: as §1

SMILES | GI50
O=C(c1ccc(Cl)c(Cl)c1)N1CCN(C(=O)c2ccc(Cl)c(Cl)c2)C1=S | 16.7 µM

Test system: OVCAR-4
Assay: Growth inhibition of human OVCAR4 cells after 48 hrs by sulforhodamine B assay
Assay type: functional
Details: OVCAR-4, 48 h
In short: as §1

SMILES | GI50
O=C(c1ccc(Cl)c(Cl)c1)N1CCN(C(=O)c2ccc(Cl)c(Cl)c2)C1=S | 16.8 µM

Test system: SNB-75
Assay: Growth inhibition of human SNB75 cells after 48 hrs by sulforhodamine B assay
Assay type: functional
Details: SNB-75, 48 h
In short: as §2

SMILES | GI50
O=C(c1ccc(Cl)c(Cl)c1)N1CCN(C(=O)c2ccc(Cl)c(Cl)c2)C1=S | 18.9 µM

Test system: BT-549
Assay: Growth inhibition of human BT549 cells after 48 hrs by sulforhodamine B assay
Assay type: functional
Details: BT-549, 48 h
In short: as §1

SMILES | GI50
O=C(c1ccc(Cl)c(Cl)c1)N1CCN(C(=O)c2ccc(Cl)c(Cl)c2)C1=S | 23.6 µM

Test system: SF-539
Assay: Growth inhibition of human SF539 cells after 48 hrs by sulforhodamine B assay
Assay type: functional
Details: SF-539, 48 h
In short: as §1

SMILES | GI50
O=C(c1ccc(Cl)c(Cl)c1)N1CCN(C(=O)c2ccc(Cl)c(Cl)c2)C1=S | 15.1 µM

Test system: RXF 393
Assay: Growth inhibition of human RXF393 cells after 48 hrs by sulforhodamine B assay
Assay type: functional
Details: RXF 393, 48 h
In short: as §1

SMILES | GI50
O=C(c1ccc(Cl)c(Cl)c1)N1CCN(C(=O)c2ccc(Cl)c(Cl)c2)C1=S | 17.8 µM

Test system: M14
Assay: Growth inhibition of human M14 cells after 48 hrs by sulforhodamine B assay
Assay type: functional
Details: M14, 48 h
In short: as §1

SMILES | GI50
O=C(c1ccc(Cl)c(Cl)c1)N1CCN(C(=O)c2ccc(Cl)c(Cl)c2)C1=S | 19.6 µM

Test system: HCC 2998
Assay: Growth inhibition of human HCC2998 cells after 48 hrs by sulforhodamine B assay
Assay type: functional
Details: HCC 2998, 48 h
In short: as §1

SMILES | GI50
O=C(c1ccc(Cl)c(Cl)c1)N1CCN(C(=O)c2ccc(Cl)c(Cl)c2)C1=S | 19.9 µM

Test system: SN12C
Assay: Growth inhibition of human SN12C cells after 48 hrs by sulforhodamine B assay
Assay type: functional
Details: not given
In short: as §2

SMILES | GI50
O=C(c1ccc(Cl)c(Cl)c1)N1CCN(C(=O)c2ccc(Cl)c(Cl)c2)C1=S | 18.3 µM

Test system: HCT-116
Assay: Growth inhibition of human HCT116 cells after 48 hrs by sulforhodamine B assay
Assay type: functional
Details: HCT-116, 48 h
In short: as §1

SMILES | GI50
O=C(c1ccc(Cl)c(Cl)c1)N1CCN(C(=O)c2ccc(Cl)c(Cl)c2)C1=S | 18.1 µM

Test system: A549
Assay: Growth inhibition of human A549 cells after 48 hrs by sulforhodamine B assay
Assay type: functional
Details: A549, 48 h
In short: as §1

SMILES | GI50
O=C(c1ccc(Cl)c(Cl)c1)N1CCN(C(=O)c2ccc(Cl)c(Cl)c2)C1=S | 27.8 µM

Test system: HOP-62
Assay: Growth inhibition of human HOP62 cells after 48 hrs by sulforhodamine B assay
Assay type: functional
Details: HOP-62, 48 h
In short: as §1

SMILES | GI50
O=C(c1ccc(Cl)c(Cl)c1)N1CCN(C(=O)c2ccc(Cl)c(Cl)c2)C1=S | 17.6 µM

Test system: EKVX
Assay: Growth inhibition of human EKVX cells after 48 hrs by sulforhodamine B assay
Assay type: functional
Details: not given
In short: as §1

SMILES | GI50
O=C(c1ccc(Cl)c(Cl)c1)N1CCN(C(=O)c2ccc(Cl)c(Cl)c2)C1=S | 20.8 µM

Test system: A498
Assay: Growth inhibition of human A498 cells after 48 hrs by sulforhodamine B assay
Assay type: functional
Details: A498, 48 h
In short: as §1

SMILES | GI50
O=C(c1ccc(Cl)c(Cl)c1)N1CCN(C(=O)c2ccc(Cl)c(Cl)c2)C1=S | 20.2 µM

Test system: DU-145
Assay: Growth inhibition of human DU145 cells after 48 hrs by sulforhodamine B assay
Assay type: functional
Details: DU-145, 48 h
In short: as §1

SMILES | GI50
O=C(c1ccc(Cl)c(Cl)c1)N1CCN(C(=O)c2ccc(Cl)c(Cl)c2)C1=S | 14.7 µM

Test system: KM12
Assay: Growth inhibition of human KM12 cells after 48 hrs by sulforhodamine B assay
Assay type: functional
Details: KM12, 48 h
In short: as §1

SMILES | GI50
O=C(c1ccc(Cl)c(Cl)c1)N1CCN(C(=O)c2ccc(Cl)c(Cl)c2)C1=S | 16.1 µM

Test system: ACHN
Assay: Growth inhibition of human ACHN cells after 48 hrs by sulforhodamine B assay
Assay type: functional
Details: not given
In short: as §1

SMILES | GI50
O=C(c1ccc(Cl)c(Cl)c1)N1CCN(C(=O)c2ccc(Cl)c(Cl)c2)C1=S | 19.2 µM

Test system: SF-268
Assay: Growth inhibition of human SF268 cells after 48 hrs by sulforhodamine B assay
Assay type: functional
Details: SF-268, 48 h
In short: as §1

SMILES | GI50
O=C(c1ccc(Cl)c(Cl)c1)N1CCN(C(=O)c2ccc(Cl)c(Cl)c2)C1=S | 16.8 µM

Test system: NCI-H522
Assay: Growth inhibition of human NCI-H522 cells after 48 hrs by sulforhodamine B assay
Assay type: functional
Details: NCI-H522, 48 h
In short: as §1

SMILES | GI50
O=C(c1ccc(Cl)c(Cl)c1)N1CCN(C(=O)c2ccc(Cl)c(Cl)c2)C1=S | 6.1 µM

Test system: CAKI-1
Assay: Growth inhibition of human Caki1 cells after 48 hrs by sulforhodamine B assay
Assay type: functional
Details: CAKI-1, 48 h
In short: as §1

SMILES | GI50
O=C(c1ccc(Cl)c(Cl)c1)N1CCN(C(=O)c2ccc(Cl)c(Cl)c2)C1=S | 14 µM

Test system: MT4
Assay: Antiproliferative activity against human MT4 cells assessed as reduction of growth by MTT assay
Assay type: functional, cell-based
Details: not given
In short: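 MT-4 lymphoblastoid T cells (ATCC) in RPMI 1640 with 10% FCS, penicillin/streptomycin, checked for mycoplasma. 1 × 10⁴ mock-infected cells per well with serial dilutions from a 100 mM DMSO stock. Incubated 4 days at 37 °C, viable cells counted by MTT. IC50 versus untreated controls by linear regression. Mean of three separate experiments.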

SMILES | IC50
O=C(c1ccc(Cl)c(Cl)c1)N1CCN(C(=O)c2ccc(Cl)c(Cl)c2)C1=S | 4.6 µM

Test system: IGROV-1
Assay: Growth inhibition of human IGROV1 cells after 48 hrs by sulforhodamine B assay
Assay type: functional
Details: IGROV-1, 48 h
In short: as §1

SMILES | GI50
O=C(c1ccc(Cl)c(Cl)c1)N1CCN(C(=O)c2ccc(Cl)c(Cl)c2)C1=S | 19.7 µM

Test system: HL-60(TB)
Assay: Growth inhibition of human HL-60(TB) cells after 48 hrs by sulforhodamine B assay
Assay type: functional
Details: HL-60, 48 h
In short: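 NCI 60-cell-line screen protocol: cells exposed to compound at five 10-fold dilutions from 10^-4 to 10^-8 M for the last 48 h of a 72 h incubation. Sulforhodamine B protein assay estimated viability/growth. GI50 (50% growth inhibition) derived; where not reached or exceeded, reported as greater or less than the highest or lowest concentration tested.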

SMILES | GI50
O=C(c1ccc(Cl)c(Cl)c1)N1CCN(C(=O)c2ccc(Cl)c(Cl)c2)C1=S | 12.7 µM
